Measured values: ChEMBL document CHEMBL5329174, “Discovery of benzoxazole-thiazolidinone hybrids as promising antibacterial agents against Staphylococcus aureus and Enterococcus species” (RSC Med Chem, 2023)
In brackets after ≈: the same amount, converted by molar mass.

Tests used:
Enterococcus faecalis [1] = test: Antibacterial activity against vancomycin-susceptible Enterococcus faecalis NR 31885 assessed as inhibition of bacterial growth incubated for 18 to 24 hrs by broth microdilution assay; format: functional; settings: time 18-24 hrs
Summary of the method: (§1)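 CLSI broth microdilution in cation-supplemented Mueller–Hinton broth II; overnight starter cultures (37 °C, shaking, 18–24 h) adjusted by OD600 to ~10^6 CFU/mL. Compounds dosed from DMSO stocks (10 mg/mL stock) as two-fold dilutions, 64–0.5 mg/L. Plates held 37 °C, 18–24 h. MIC = lowest concentration without visible growth. Three independent runs, each in duplicate.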

Enterococcus faecalis [2] = test: Antibacterial activity against vancomycin-susceptible Enterococcus faecalis NR 31888 assessed as inhibition of bacterial growth incubated for 18 to 24 hrs by broth microdilution assay; format: functional; settings: time 18-24 hrs; summary of the method: as §1
Enterococcus faecalis [3] = test: Antibacterial activity against vancomycin-susceptible Enterococcus faecalis NR 31884 assessed as inhibition of bacterial growth incubated for 18 to 24 hrs by broth microdilution assay; format: functional; settings: time 18-24 hrs; summary of the method: as §1
Enterococcus faecalis [4] = test: Antibacterial activity against vancomycin-susceptible Enterococcus faecalis NR 31886 assessed as inhibition of bacterial growth incubated for 18 to 24 hrs by broth microdilution assay; format: functional; settings: time 18-24 hrs; summary of the method: as §1
Enterococcus faecium [5] = test: Antibacterial activity against vancomycin-resistant Enterococcus faecium NR 31903 assessed as inhibition of bacterial growth
Enterococcus faecalis [6] = test: Antibacterial activity against vancomycin-susceptible Enterococcus faecalis NR 31887 assessed as inhibition of bacterial growth incubated for 18 to 24 hrs by broth microdilution assay; format: functional; settings: time 18-24 hrs; summary of the method: as §1
Enterococcus faecium [7] = test: Antibacterial activity against vancomycin-resistant Enterococcus faecium NR 31912 assessed as inhibition of bacterial growth
Enterococcus faecium [8] = test: Antibacterial activity against vancomycin-resistant Enterococcus faecium NR 31909 assessed as inhibition of bacterial growth
Escherichia coli = test: Antibacterial activity against Escherichia coli ATCC 25922 assessed as reduction in bacterial growth; format: functional; summary of the method: as §1
Acinetobacter baumannii = test: Antibacterial activity against Acinetobacter baumannii BAA-1605 assessed as reduction in bacterial growth; format: functional; summary of the method: as §1
Pseudomonas aeruginosa = test: Antibacterial activity against Pseudomonas aeruginosa ATCC 27853 assessed as reduction in bacterial growth; format: functional; summary of the method: as §1
Klebsiella pneumoniae = test: Antibacterial activity against Klebsiella pneumoniae BAA-1705 assessed as reduction in bacterial growth; format: functional; summary of the method: as §1
Staphylococcus aureus [9] = test: Antibacterial activity against Staphylococcus aureus ATCC 29213 assessed as reduction in bacterial growth; format: functional; summary of the method: as §1
Staphylococcus aureus [10] = test: Antibacterial activity against methicilin-resistant Staphylococcus aureus NRS 193 assessed as reduction in bacterial growth; format: functional
Summary of the method: (§2)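 CLSI broth microdilution in cation-supplemented Mueller–Hinton broth II. Starter cultures were grown overnight at 37 °C with shaking from a single MHA colony, then diluted by OD600 to ~10^6 CFU/mL. Compounds came from 10 mg/mL DMSO stocks and were tested two-fold from 64 to 0.5 mg/L. Plates were incubated 37 °C for 18–24 h. MIC was taken as the lowest concentration with no visible growth. Three independent runs, each in duplicate.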

Staphylococcus aureus [11] = test: Antibacterial activity against methicilin-resistant Staphylococcus aureus NRS 191 assessed as reduction in bacterial growth; format: functional; summary of the method: as §2
Staphylococcus aureus [12] = test: Antibacterial activity against methicilin-resistant Staphylococcus aureus NRS 194 assessed as reduction in bacterial growth; format: functional; summary of the method: as §2
[13] = Cytotoxicity against african green monkey Vero cells assessed as reduction in cell viability incubated for 72 hrs by MTT assay; format: toxicity, cell-based; settings: chlorocebus sabaeus
Summary of the method: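 Vero (ATCC CCL-81) cells seeded at ~10^3 per well, 37 °C, 5% CO2. After 24 h, compound added at 100–12.5 μg/mL for 72 h. MTT then given for 4 h at 37 °C, formazan dissolved in DMSO, absorbance read at 540 nm. CC50 taken as the concentration giving 50% viability loss; doxorubicin as positive control; triplicate.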

[14] = Selectivity index, ratio of CC50 for cytotoxicity against african green monkey Vero cells assessed as reduction in cell viability to MIC for antibacterial activity against Staphylococcus aureus ATCC 29213 assessed as reduction in bacterial growth; format: toxicity, cell-based; settings: read-out: Selectivity Index
Staphylococcus aureus [15] = test: Antibacterial activity against methicilin-resistant Staphylococcus aureus NRS 100 assessed as reduction in bacterial growth; format: functional; summary of the method: as §2
Staphylococcus aureus [16] = test: Antibacterial activity against vancomycin-resistant Staphylococcus aureus VRS 12 assessed as reduction in bacterial growth; format: functional; summary of the method: as §2
Staphylococcus aureus [17] = test: Antibacterial activity against methicilin-resistant Staphylococcus aureus NRS 198 assessed as reduction in bacterial growth; format: functional; summary of the method: as §2
Staphylococcus aureus [18] = test: Antibacterial activity against methicilin-resistant Staphylococcus aureus NRS 129 assessed as reduction in bacterial growth; format: functional; summary of the method: as §2
Staphylococcus aureus [19] = test: Antibacterial activity against vancomycin-resistant Staphylococcus aureus VRS 1 assessed as reduction in bacterial growth; format: functional; summary of the method: as §2
Staphylococcus aureus [20] = test: Antibacterial activity against methicilin-resistant Staphylococcus aureus NRS 119 assessed as reduction in bacterial growth; format: functional; summary of the method: as §2
Staphylococcus aureus [21] = test: Antibacterial activity against methicilin-resistant Staphylococcus aureus NRS 192 assessed as reduction in bacterial growth; format: functional; summary of the method: as §2
Staphylococcus aureus [22] = test: Antibacterial activity against vancomycin-resistant Staphylococcus aureus VRS 4 assessed as reduction in bacterial growth; format: functional; summary of the method: as §2
Staphylococcus aureus [23] = test: Antibacterial activity against methicilin-resistant Staphylococcus aureus NRS 186 assessed as reduction in bacterial growth; format: functional; summary of the method: as §2

Row | SMILES | MIC (Enterococcus faecalis [1]) | MIC (Enterococcus faecalis [2]) | MIC (Enterococcus faecalis [3]) | MIC (Enterococcus faecalis [4]) | MIC (Enterococcus faecalis [6]) | MIC (Escherichia coli) | MIC (Acinetobacter baumannii) | MIC (Pseudomonas aeruginosa) | MIC (Klebsiella pneumoniae) | MIC (Staphylococcus aureus [9]) | also measured
1 | CN(C)c1ccc(O)c2c1C[C@H]1C[C@H]3[C@H](N(C)C)C(O)=C(C(N)=O)C(=O)[C@@]3(O)C(O)=C1C2=O [MINOCYCLINE] | 0.5 µg/mL (≈ 1.09 µM) | 0.5 µg/mL (≈ 1.09 µM) | 0.5 µg/mL (≈ 1.09 µM) | 0.5 µg/mL (≈ 1.09 µM) | 8 µg/mL (≈ 17.5 µM) | – | – | – | – | – | MIC (Enterococcus faecium [5]): 8 µg/mL (≈ 17.5 µM); MIC (Enterococcus faecium [7]): 8 µg/mL (≈ 17.5 µM); MIC (Enterococcus faecium [8]): 8 µg/mL (≈ 17.5 µM)
2 | O=C1N/C(=N\c2nc3ccccc3o2)S/C1=C\c1ccccc1[N+](=O)[O-] | – | – | – | – | – | > 64 µg/mL | > 64 µg/mL | > 64 µg/mL | > 64 µg/mL | 8 µg/mL (≈ 21.8 µM) | –
3 | O=C1N/C(=N\c2nc3ccccc3o2)S/C1=C\c1cccc(O)c1 | 16 µg/mL (≈ 47.4 µM) | 16 µg/mL (≈ 47.4 µM) | 16 µg/mL (≈ 47.4 µM) | 16 µg/mL (≈ 47.4 µM) | 8 µg/mL (≈ 23.7 µM) | > 64 µg/mL | > 64 µg/mL | > 64 µg/mL | > 64 µg/mL | 2 µg/mL (≈ 5.93 µM) | MIC (Staphylococcus aureus [10]): 2 µg/mL (≈ 5.93 µM); MIC (Staphylococcus aureus [11]): 2 µg/mL (≈ 5.93 µM); MIC (Staphylococcus aureus [12]): 2 µg/mL (≈ 5.93 µM); CC50 at 72 h [13]: > 40 µg/mL; selectivity ratio [14]: > 20; MIC (Staphylococcus aureus [15]): 1 µg/mL (≈ 2.96 µM); MIC (Staphylococcus aureus [16]): 2 µg/mL (≈ 5.93 µM); MIC (Staphylococcus aureus [17]): 2 µg/mL (≈ 5.93 µM); MIC (Staphylococcus aureus [18]): 2 µg/mL (≈ 5.93 µM); MIC (Staphylococcus aureus [19]): 2 µg/mL (≈ 5.93 µM); MIC (Enterococcus faecium [5]): 4 µg/mL (≈ 11.9 µM); MIC (Enterococcus faecium [7]): 0.25 µg/mL (≈ 0.741 µM); MIC (Enterococcus faecium [8]): 0.25 µg/mL (≈ 0.741 µM); MIC (Staphylococcus aureus [20]): 2 µg/mL (≈ 5.93 µM); MIC (Staphylococcus aureus [21]): 2 µg/mL (≈ 5.93 µM); MIC (Staphylococcus aureus [22]): 2 µg/mL (≈ 5.93 µM); MIC (Staphylococcus aureus [23]): 1 µg/mL (≈ 2.96 µM)
4 | O=C1N/C(=N\c2nc3ccccc3o2)S/C1=C\c1ccccc1Cl | – | – | – | – | – | > 64 µg/mL | > 64 µg/mL | > 64 µg/mL | > 64 µg/mL | 16 µg/mL (≈ 45 µM) | –
5 | O=C1N/C(=N\c2nc3ccccc3o2)S/C1=C\c1ccccc1 | – | – | – | – | – | > 64 µg/mL | > 64 µg/mL | > 64 µg/mL | > 64 µg/mL | 4 µg/mL (≈ 12.4 µM) | –
6 | CN[C@H](CC(C)C)C(=O)N[C@H]1C(=O)N[C@@H](CC(N)=O)C(=O)N[C@H]2C(=O)N[C@H]3C(=O)N[C@H](C(=O)N[C@H](C(=O)O)c4cc(O)cc(O)c4-c4cc3ccc4O)[C@H](O)c3ccc(c(Cl)c3)Oc3cc2cc(c3O[C@@H]2O[C@H](CO)[C@@H](O)[C@H](O)[C@H]2O[C@H]2C[C@](C)(N)[C@H](O)[C@H](C)O2)Oc2ccc(cc2Cl)[C@H]1O [VANCOMYCIN] | 2 µg/mL (≈ 1.38 µM) | 2 µg/mL (≈ 1.38 µM) | 2 µg/mL (≈ 1.38 µM) | 2 µg/mL (≈ 1.38 µM) | 2 µg/mL (≈ 1.38 µM) | – | – | – | – | – | MIC (Staphylococcus aureus [16]): > 64 µg/mL; MIC (Staphylococcus aureus [19]): > 64 µg/mL; MIC (Staphylococcus aureus [22]): > 64 µg/mL
7 | O=C1N/C(=N\c2nc3ccccc3o2)S/C1=C\c1cccc(Cl)c1 | – | – | – | – | – | > 64 µg/mL | > 64 µg/mL | > 64 µg/mL | > 64 µg/mL | 8 µg/mL (≈ 22.5 µM) | –
8 | C[C@H]1COc2c(N3CCN(C)CC3)c(F)cc3c(=O)c(C(=O)O)cn1c23 [LEVOFLOXACIN ANHYDROUS] | 0.25 µg/mL (≈ 0.692 µM) | 0.25 µg/mL (≈ 0.692 µM) | 0.25 µg/mL (≈ 0.692 µM) | 0.25 µg/mL (≈ 0.692 µM) | 0.25 µg/mL (≈ 0.692 µM) | – | – | – | 64 µg/mL (≈ 177 µM) | 0.125 µg/mL (≈ 0.346 µM) | MIC (Staphylococcus aureus [10]): 32 µg/mL (≈ 88.6 µM); MIC (Staphylococcus aureus [11]): 16 µg/mL (≈ 44.3 µM); MIC (Staphylococcus aureus [12]): 0.125 µg/mL (≈ 0.346 µM); CC50 at 72 h [13]: > 100 µg/mL; MIC (Staphylococcus aureus [15]): 0.25 µg/mL (≈ 0.692 µM); MIC (Staphylococcus aureus [16]): 32 µg/mL (≈ 88.6 µM); MIC (Staphylococcus aureus [17]): 32 µg/mL (≈ 88.6 µM); MIC (Staphylococcus aureus [18]): 0.25 µg/mL (≈ 0.692 µM); MIC (Staphylococcus aureus [19]): 64 µg/mL (≈ 177 µM); MIC (Enterococcus faecium [5]): > 64 µg/mL; MIC (Enterococcus faecium [7]): 64 µg/mL (≈ 177 µM); MIC (Enterococcus faecium [8]): 64 µg/mL (≈ 177 µM); MIC (Staphylococcus aureus [20]): 16 µg/mL (≈ 44.3 µM); MIC (Staphylococcus aureus [21]): 8 µg/mL (≈ 22.1 µM); MIC (Staphylococcus aureus [22]): > 64 µg/mL; MIC (Staphylococcus aureus [23]): 8 µg/mL (≈ 22.1 µM)
9 | O=C1N/C(=N\c2nc3ccccc3o2)S/C1=C\c1ccccc1F | – | – | – | – | – | > 64 µg/mL | > 64 µg/mL | > 64 µg/mL | > 64 µg/mL | 16 µg/mL (≈ 47.1 µM) | –
10 | O=C1N/C(=N\c2nc3ccccc3o2)S/C1=C\c1ccc(Br)cc1 | – | – | – | – | – | > 64 µg/mL | > 64 µg/mL | > 64 µg/mL | > 64 µg/mL | 32 µg/mL (≈ 79.9 µM) | –
11 | CSc1ccc(/C=C2\S/C(=N/c3nc4ccccc4o3)NC2=O)cc1 | – | – | – | – | – | > 64 µg/mL | > 64 µg/mL | > 64 µg/mL | > 64 µg/mL | 32 µg/mL (≈ 87.1 µM) | –
12 | O=C1N/C(=N\c2nc3ccccc3o2)S/C1=C\c1ccco1 | – | – | – | – | – | > 64 µg/mL | > 64 µg/mL | > 64 µg/mL | > 64 µg/mL | 8 µg/mL (≈ 25.7 µM) | –
13 | O=C1N/C(=N\c2nc3ccccc3o2)S/C1=C\c1cccs1 | – | – | – | – | – | > 64 µg/mL | > 64 µg/mL | > 64 µg/mL | > 64 µg/mL | 16 µg/mL (≈ 48.9 µM) | –
